Assay results as given in paper PMC8521277 (The EMBO Journal, 2021).

B1: GCS: GlcCer synthase, full‐length, expressed in cells (protein)
chain: MALLDLALEGMAVFGFVLFLVLWLMHFMAIIYTRLHLNKKATDKQPYSKLPGVSLLKPLKGVDPNLINNLETFFELDYPKYEVLLCVQDHDDPAIDVCKKLLGKYPNVDARLFIGGKKVGINPKINNLMPGYEVAKYDLIWICDSGIRVIPDTLTDMVNQMTEKVGLVHGLPYVADRQGFAATLEQVYFGTSHPRYYISANVTGFKCVTGMSCLMRKDVLDQAGGLIAFAQYIAEDYFMAKAIADRGWRFAMSTQVAMQNSGSYSISQFQSRMIRWTKLRINMLPATIICEPISECFVASLIIGWAAHHVFRWDIMVFFMCHCLAWFIFDYIQLRGVQGGTLCFSKLDYAVAWFIRESMTIYIFLSALWDPTISWRTGRYRLRCGGTAEEILDV
modifications: left off: HA (9aa), internal (between the two Gly residues of DPTISWRTGRYRLRCGGTAEEILDV), kept
B2: GCS‐HAC: GCS with a HA‐tag at the C‐terminus (protein, UniProt Q16739 1-394, looked up)
Ceramide glucosyltransferase: B1 chain
modifications: C-terminal HA tag
B3: GCS‐HAN: GCS with a HA‐tag in the N‐terminal tail (protein, UniProt Q16739 1-394, looked up)
Ceramide glucosyltransferase: B1 chain
modifications: HA tag in N-terminal tail
B4: Gb3S: Gb3 synthase, expressed in cells (protein)
chain: MSKPPDLLLRLLRGAPRQRVCTLFIIGFKFTFFVSIMIYWHVVGEPKEKGQLYNLPAEIPCPTLTPPTPPSHGPTPGNIFFLETSDRTNPNFLFMCSVESAARTHPESHVLVLMKGLPGGNASLPRHLGISLLSCFPNVQMLPLDLRELFRDTPLADWYAAVQGRWEPYLLPVLSDASRIALMWKFGGIYLDTDFIVLKNLRNLTNVLGTQSRYVLNGAFLAFERRHEFMALCMRDFVDHYNGWIWGHQGPQLLTRVFKKWCSIRSLAESRACRGVTTLPPEAFYPIPWQDWKKYFEDINPEELPRLLSATYAVHVWNKKSQGTRFEATSRALLAQLHARYCPTTHEAMKMYL
modifications: left off: HA, end not stated, kept
B5: GCS‐Δ3C (protein)
chain: MALLDLALEGMAVFGFVLFLVLWLMHFMAIIYTRLHLNKKATDKQPYSKLPGVSLLKPLKGVDPNLINNLETFFELDYPKYEVLLCVQDHDDPAIDVCKKLLGKYPNVDARLFIGGKKVGINPKINNLMPGYEVAKYDLIWICDSGIRVIPDTLTDMVNQMTEKVGLVHGLPYVADRQGFAATLEQVYFGTSHPRYYISANVTGFKCVTGMSCLMRKDVLDQAGGLIAFAQYIAEDYFMAKAIADRGWRFAMSTQVAMQNSGSYSISQFQSRMIRWTKLRINMLPATIICEPISECFVASLIIGWAAHHVFRWDIMVFFMCHCLAWFIFDYIQLRGVQGGTLCFSKLDYAVAWFIRESMTIYIFLSALWDPTISWRTGRYRLRCGGTAEEI
modifications: left off: HA (9aa), internal (between the two Gly residues of DPTISWRTGRYRLRCGGTAEEI), kept
B6: LCS: LacCer synthase, expressed in cells (protein)
chain: MRARRGLLRLPRRSLLAALFFFSLSSSLLYFVYVAPGIVNTYLFMMQAQGILIRDNVRTIGAQVYEQVLRSAYAKRNSSVNDSDYPLDLNHSETFLQTTTFLPEDFTYFANHTCPERLPSMKGPIDINMSEIGMDYIHELFSKDPTIKLGGHWKPSDCMPRWKVAILIPFRNRHEHLPVLFRHLLPMLQRQRLQFAFYVVEQVGTQPFNRAMLFNVGFQEAMKDLDWDCLIFHDVDHIPESDRNYYGCGQMPRHFATKLDKYMYLLPYTEFFGGVSGLTVEQFRKINGFPNAFWGWGGEDDDLWNRVQNAGYSVSRPEGDTGKYKSIPHHHRGEVQFLGRYALLRKSKERQGLDGLNNLNYFANITYDALYKNITVNLTPELAQVNEY
modifications: left off: HA, end not stated, kept
B7: GM3S: GM3 synthase, expressed in cells (protein)
chain: MRTKAAGCAERRPLQPRTEAAAAPAGRAMPSEYTYVKLRSDCSRPSLQWYTRAQSKMRRPSLLLKDILKCTLLVFGVWILYILKLNYTTEECDMKKMHYVDPDHVKRAQKYAQQVLQKECRPKFAKTSMALLFEHRYSVDLLPFVQKAPKDSEAESKYDPPFGFRKFSSKVQTLLELLPEHDLPEHLKAKTCRRCVVIGSGGILHGLELGHTLNQFDVVIRLNSAPVEGYSEHVGNKTTIRMTYPEGAPLSDLEYYSNDLFVAVLFKSVDFNWLQAMVKKETLPFWVRLFFWKQVAEKIPLQPKHFRILNPVIIKETAFDILQYSEPQSRFWGRDKNVPTIGVIAVVLATHLCDEVSLAGFGYDLNQPRTPLHYFDSQCMAAMNFQTMHNVTTETKFLLKLVKEGVVKDLSGGIDREF
modifications: left off: HA, end not stated, kept

Legend:
[1] = molecular target: GRASP domain of GRASP55 (recombinant protein used for ITC); test: ITC
HeLa cells [2] = test: Localization of SL biosynthetic enzymes after Brefeldin A, immunofluorescence; format: cell-based, human; conditions: BFA 5 μg/ml, 30 min; SMS1 also in punctate structures
HeLa cells [3] = test: [3H]-sphingosine pulse-chase assay after expression of GCS constructs; format: cell-based, human; conditions: 8 h chase, two independent experiments; for increase in GSL production: transfected construct 16 h
Outline: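 HeLa cells were transfected with GCS constructs for 16 h, with non-transfected cells run alongside. Cells were pulse-labelled for 2 h with [3H]-sphingosine (final 0.1 μCi/ml) in serum-free DMEM with 1% fatty-acid-free BSA, then chased 8 h in complete medium with or without BFA (5 μg/ml). Lipids were extracted and resolved by HPTLC (chloroform/methanol/water 65:25:4). Total GSL radioactivity is given as fold change versus control, mean ± SD of two experiments, with Student's t-test.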

endogenous GRASP55 = format: binding, human; conditions: HA-tagged enzymes, WI-26 fibroblasts, anti-HA IP
GRASP55‐GFP = test: Co-immunoprecipitation of HA-tagged enzymes with GRASP55-GFP in HeLa cells; format: binding, human; conditions: anti-GFP IP, anti-HA blot
Outline: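 HeLa cells were co-transfected with HA-tagged GCS, LCS, GM3S or Gb3S plus GRASP55-GFP. Cells were lysed and immunoprecipitated with anti-GFP antibody or control IgG. Interaction was read by Western blotting with anti-HA antibody.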

Molecule | co-immunoprecipitation with endogenous GRASP55 (in words) (endogenous GRASP55) | co-immunoprecipitation with GRASP55-GFP (in words) (GRASP55‐GFP) | other results
GCS C-terminal cytosolic tail peptide (biotinylated, WT) |  |  | Kd [1]: 2000 nM
C[C@H]1CCC/C=C/[C@@H]2C[C@H](O)C[C@H]2[C@H](O)/C=C/C(=O)O1 [Brefeldin A, reference compound] |  |  | localization of SL biosynthetic enzymes (in words) (HeLa cells [2]): translocation of the enzymes back into the ER; effect on differences in GSL production between GCS constructs (in words) (HeLa cells [3]; BFA 5 μg/ml): neutralized these differences
B1 | interaction of GCS and LCS with endogenous GRASP55 was also observed | co‐immunoprecipitated with GRASP55‐GFP | 
B2 |  |  | increase in GSL production (HeLa cells [3]): 2.3 fold
B3 |  |  | increase in GSL production (HeLa cells [3]): 2.6 fold
B4 |  | do not interact | 
B5 | impaired the interaction |  | 
B6 | interaction of GCS and LCS with endogenous GRASP55 was also observed | co‐immunoprecipitated with GRASP55‐GFP | 
B7 |  | do not interact | 
